The source of these data is ChEMBL document CHEMBL2331481, “Chemotherapy of leishmaniasis part X: synthesis and bioevaluation of novel terpenyl heterocycles” (Bioorg Med Chem Lett, 2013).

Series [1] has as its system Leishmania donovani. Kind of series: Antileishmanial activity against Leishmania donovani amastigote infected in mouse J774A.1 cells after 72 hrs by luciferase reporter gene assay. The series is classed as functional, organism-based. The note with it: J774.A1, 72 h. In outline:
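Macrophages seeded at 4×10^4 cells/well in RPMI-1640 + 10% FCS, 37 °C CO2, 24 h; then infected with stationary-phase luciferase-expressing promastigotes (4×10^5/well), which transform to amastigotes. Compounds at 2-fold dilutions, 7 points from 40 µM, 72 h. Read-out: luminescence after Steady Glo in PBS. IC50 by nonlinear regression of concentration-response, four-parameter Hill equation.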

In series [2] the test system is Leishmania donovani. The series is described as follows: Leishmanicidal activity against Leishmania donovani MHOM/IN/80/Dd8 infected in golden hamster at 50 mg/kg, ip for 5 consecutive days measured on day 7 of last drug administration by Giemsa staining method. The format is functional. The note with it: MHOM/IN/80/Dd8, ip, 168 h, route intraperitoneal. In outline: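 Inbred hamsters of either sex, 40-45 g, infected intracardially with 1×10^7 amastigotes; infection establishes in 15-20 days. Only animals with +1 infection (5-15 amastigotes/100 spleen nuclei) on pre-treatment spleen biopsy were used, randomized by parasite burden, 5-6 per group. i.p. dosing began 2 days after biopsy. Giemsa amastigote counts; PI = 100 − [ANAT×100/(INAT×TIUC)].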

Series [3] in a line: Selectivity index, ratio of CC50 for human KB cells to IC50 for Leishmania donovani amastigote infected in mouse J774A.1 cells. The format is functional. The gist of the method: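 SI computed as CC50 in KB cells (MTT, 72 h) divided by IC50 against amastigotes in luciferase-reporter infected J774A.1 macrophages (72 h).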
Series [4] can be described thus: Cytotoxicity against human KB cells after 72 hrs by MTT assay. The series is classed as cell-based. The gist of the method:
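Exponentially growing cells at 1×10^5/well, 72 h at 37 °C, humidified CO2, with compounds at 3-fold dilutions, 7 points from 400 µM. Compounds dissolved in DMSO, diluted in complete medium. DMSO vehicle wells; podophyllotoxin reference. MTT (5 mg/ml in PBS) 2 h at 37 °C, formazan dissolved in DMSO, absorbance 544 nm. CC50 is the concentration giving 50% viability loss versus medium-only cells, estimated per Huber and Koella.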

In the case of `CC1=C(/C=C/C2=NN(c3ccccc3)C(c3ccc(Cl)cc3)C2)C(C)(C)CCC1` (stereo not drawn), the IC50 in the series on Leishmania donovani [1] was > 20 µM. The same measure, in the same setting: under `CC1=C(/C=C/C2=NN(c3ccccc3)C(c3cccc(Cl)c3)C2)C(C)(C)CCC1` (stereo not drawn) stands > 40 µM; under `CC1=C(/C=C/C2=NN(c3ccccc3)C(c3ccc(F)cc3)C2)C(C)(C)CCC1` (stereo not drawn), > 40 µM. Still for that read-out and setting: under `CC1=C(/C=C/C2=NN(c3ccccc3)C(c3ccc(OCc4ccccc4)cc3)C2)C(C)(C)CCC1` (stereo not drawn) stands > 40 µM; under `CC1=CCCC(C)(C)C1/C=C/C1=NN(c2ccccc2)C(c2ccccc2[N+](=O)[O-])C1` (stereo not drawn), > 20 µM. Still for that read-out and setting: under `CC1=CCCC(C)(C)C1/C=C/C1=NN(c2ccccc2)C(c2ccc([N+](=O)[O-])cc2)C1` (stereo not drawn) stands > 40 µM. Regarding `CC1=CCCC(C)(C)C1/C=C/C1=NN(c2ccccc2)C(c2ccc(F)cc2)C1` (stereo not drawn), in the series on Leishmania donovani [1], the IC50 was > 40 µM. Same read-out and setting: under `COc1ccc(C2CC(/C=C/C3C(C)=CCCC3(C)C)=NN2c2ccccc2)cc1OC` (stereo not drawn) stands > 20 µM; under `COc1cc(C2CC(/C=C/C3C(C)=CCCC3(C)C)=NN2c2ccccc2)cc(OC)c1OC` (stereo not drawn), > 20 µM; under `CC1=CCCC(C)(C)C1/C=C/c1cc(-c2ccccc2[N+](=O)[O-])n(-c2ccccc2)n1` (stereo not drawn), > 40 µM. Still for that read-out and setting: under `CC1=CCCC(C)(C)C1/C=C/c1cc(-c2ccc([N+](=O)[O-])cc2)n(-c2ccccc2)n1` (stereo not drawn) stands > 40 µM.

As for `CC1=CCCC(C)(C)C1/C=C/c1cc(-c2ccc(F)cc2)n(-c2ccccc2)n1` (stereo not drawn), the IC50 in the series on Leishmania donovani [1] was > 40 µM. The same measure, in the same setting: under `COc1ccc(-c2cc(/C=C/C3C(C)=CCCC3(C)C)nn2-c2ccccc2)cc1OC` (stereo not drawn) stands > 20 µM; under `COc1cc(-c2cc(/C=C/C3C(C)=CCCC3(C)C)nn2-c2ccccc2)cc(OC)c1OC` (stereo not drawn), > 40 µM; under `CC1=C(/C=C/C2=NN(c3ccccc3)C(c3ccccc3[N+](=O)[O-])C2)C(C)(C)CCC1` (stereo not drawn), > 20 µM. Same read-out and setting: under `CC1=C(/C=C/C2=NN(c3ccccc3)C(c3ccc([N+](=O)[O-])cc3)C2)C(C)(C)CCC1` (stereo not drawn) stands > 40 µM. On to `CC1=C(/C=C/C2=NN(c3ccccc3)C(c3cccc([N+](=O)[O-])c3)C2)C(C)(C)CCC1` (stereo not drawn), for which the inhibition in vivo at 50 mg/kg with Leishmania donovani [2] was found to be 7.13%. The “Ratio CC50/IC50” value in series [3] amounted to 16.48. This molecule also displayed a CC50 at 72 h in series [4] of 279 µM. The same molecule gave an IC50 in the series with Leishmania donovani [1] of 16.9 µM. In the same order, the values of `COc1ccc(C2CC(/C=C/C3=C(C)CCCC3(C)C)=NN2c2ccccc2)cc1OC` (stereo not drawn) are 80.8%, 29.46, 221 µM and 7.49 µM. `COc1cc(C2CC(/C=C/C3=C(C)CCCC3(C)C)=NN2c2ccccc2)cc(OC)c1OC` (stereo not drawn): the IC50 with Leishmania donovani [1] is > 20 µM. Still for that read-out and setting: under `CC1=C(/C=C/C2=NN(c3ccccc3)C(c3ccccc3Cl)C2)C(C)(C)CCC1` (stereo not drawn) stands > 20 µM. `CCCCCCCCCCCCCCCCOP(=O)([O-])OCC[N+](C)(C)C` [MILTEFOSINE] registered an inhibition in vivo at 50 mg/kg with Leishmania donovani [2] of 95.3%. The “Ratio CC50/IC50” value in series [3] is 0.26.
